Results as given in ChEMBL document CHEMBL2311257, “Synthesis and antioxidant activity of thymol and carvacrol based Schiff bases” (Bioorg Med Chem Lett, 2013).
≈ marks a conversion by molar mass, not a printed value. Calls of active or inactive are those of the source. No cut-off for these calls is given here.

Tests used:
Type in all cases: functional
[1] = test system: Radical scavenging activity; experiment: Antioxidant activity assessed as DPPH radical scavenging activity in chloroform solution at 25 ug/mL
[2] = test system: Radical scavenging activity; experiment: Antioxidant activity assessed as DPPH radical scavenging activity in ethanol solution at 10 ug/mL
How it was run: (§1)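 Compound dissolved in ethanol, then ethanolic DPPH added. Incubated 30 min in the dark. DPPH decrease read as absorbance at 517 nm against an ethanol blank, with ascorbic acid as reference. % activity = [(A0 − Ai)/A0] × 100, where A0 is absorbance without compound and Ai with compound. IC50 taken from activity across concentrations.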

[3] = test system: Radical scavenging activity; experiment: Antioxidant activity assessed as DPPH radical scavenging activity in chloroform solution
[4] = test system: Radical scavenging activity; experiment: Antioxidant activity assessed as DPPH radical scavenging activity in ethanol solution at 100 ug/mL; how it was run: as §1
[5] = test system: Radical scavenging activity; experiment: Antioxidant activity assessed as DPPH radical scavenging activity in chloroform solution at 100 ug/mL
[6] = test system: Radical scavenging activity; experiment: Antioxidant activity assessed as DPPH radical scavenging activity in ethanol solution at 25 ug/mL; how it was run: as §1
[7] = test system: Radical scavenging activity; experiment: Antioxidant activity assessed as DPPH radical scavenging activity in ethanol solution; how it was run: as §1
[8] = test system: Radical scavenging activity; experiment: Antioxidant activity assessed as DPPH radical scavenging activity in ethanol solution at 5 ug/mL; how it was run: as §1
[9] = test system: Radical scavenging activity; experiment: Antioxidant activity assessed as DPPH radical scavenging activity in chloroform solution at 10 ug/mL
[10] = test system: Radical scavenging activity; experiment: Antioxidant activity assessed as DPPH radical scavenging activity in ethanol solution at 50 ug/mL; how it was run: as §1
[11] = test system: Radical scavenging activity; experiment: Antioxidant activity assessed as DPPH radical scavenging activity in chloroform solution at 5 ug/mL
[12] = test system: Radical scavenging activity; experiment: Antioxidant activity assessed as DPPH radical scavenging activity in chloroform solution at 50 ug/mL
[13] = Antioxidant activity assessed as ABTS radical scavenging activity at 5 ug/mL
How it was run: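 ABTS radical cation solution diluted in ethanol to an absorbance of 0.7–0.9 at 734 nm, 30 °C. Equal volume added to ethanolic compound solution (5 µg/mL). Absorbance read after 1 min and converted to percent inhibition.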

SMILES | Activity [1] | Activity [2] | IC50 [3] | Activity [4] | Activity [5] | Activity [6] | IC50 [7] | Activity [8] | Activity [9] | Activity [10] | Activity [11] | Activity [12] | Activity [13]
COc1cc(/C=N/c2cc(C(C)C)c(O)cc2C)cc(OC)c1OC | 68.2% | 41.6% | 22.03 µg/mL (≈ 64.1 µM) | 83.1% | 89.9% | 65.4% | 22.96 µg/mL (≈ 66.9 µM) | 26% | 39.8% | 73.3% | 20.7% | 82.9% | Active
COc1cc(/C=N/c2cc(C(C)(C)C)c(O)cc2C)cc(OC)c1 | 67.9% | 43.8% | 19.62 µg/mL (≈ 59.9 µM) | 80.4% | 89.5% | 66.1% | 20.2 µg/mL (≈ 61.7 µM) | 26.3% | 36.8% | 76.9% | 27% | 86.6% | Active
Cc1cc(/N=C/c2cc(Br)cc(Br)c2O)c(C(C)C)cc1O | 65.8% | 47.3% | 18.73 µg/mL (≈ 43.9 µM) | 90.8% | 88.5% | 72% | 11.97 µg/mL (≈ 28 µM) | 31.5% | 44.4% | 79.3% | 28.1% | 77.4% | Active
Cc1cc(/N=C/c2cc(Br)c(O)c(Br)c2)c(C(C)C)cc1O | 69% | 47.6% | 12.6 µg/mL (≈ 29.5 µM) | 95.2% | 91.3% | 74.6% | 7.85 µg/mL (≈ 18.4 µM) | 33.3% | 45.4% | 88.2% | 31.7% | 85.8% | Active
COc1ccc(/C=N/c2cc(C)c(O)cc2C(C)C)cc1 | 67.1% | 47.5% | 16.24 µg/mL (≈ 57.3 µM) | 89.5% | 88.7% | 69.2% | 13.5 µg/mL (≈ 47.6 µM) | 30.9% | 41% | 78.9% | 34.2% | 78.4% | Active
Cc1cc(/N=C/c2ccc(O)cc2)c(C(C)C)cc1O | 66.2% | 48.6% | 15.13 µg/mL (≈ 56.2 µM) | 92.2% | 88.1% | 70.4% | 9.76 µg/mL (≈ 36.2 µM) | 33.7% | 42.8% | 82.9% | 36.1% | 75.9% | Active
Cc1cc(O)c(C(C)(C)C)cc1/N=C/c1ccc(O)cc1 | 63.3% | 50.8% | 14.26 µg/mL (≈ 50.3 µM) | 94.6% | 92.6% | 70.9% | 8.77 µg/mL (≈ 30.9 µM) | 31% | 49.6% | 89.3% | 31% | 82.3% | Active
Cc1cc(O)c(C(C)(C)C)cc1/N=C/c1ccccc1O | 70% | 51% | 14.36 µg/mL (≈ 50.7 µM) | 90.7% | 90.9% | 69.6% | 10.54 µg/mL (≈ 37.2 µM) | 29% | 48.6% | 86.4% | 24.9% | 85.7% | Active
Cc1cc(O)c(C(C)(C)C)cc1/N=C/c1cc(Br)c(O)c(Br)c1 | 78.5% | 49% | 10.69 µg/mL (≈ 24.2 µM) | 95.8% | 95.3% | 82.8% | 7.55 µg/mL (≈ 17.1 µM) | 23.9% | 50.3% | 95.8% | 24.2% | 85.7% | Active
Cc1cc(O)c(C(C)(C)C)cc1/N=C/c1cc(Br)cc(Br)c1O | 76.4% | 48.2% | 13.46 µg/mL (≈ 30.5 µM) | 90.1% | 90.7% | 72.7% | 11.45 µg/mL (≈ 26 µM) | 26.7% | 45.2% | 88.8% | 24.6% | 86.1% | Active
COc1cc(/C=N/c2cc(C(C)(C)C)c(O)cc2C)cc(OC)c1OC | 75.8% | 44.9% | 18.6 µg/mL (≈ 52 µM) | 84.4% | 91.8% | 65.4% | 18.79 µg/mL (≈ 52.6 µM) | 25.9% | 45.2% | 81% | 17.3% | 81.7% | Active
COc1ccc(/C=N/c2cc(C)c(O)cc2C(C)C)cc1OC | 64.2% | 44.1% | 20.1 µg/mL (≈ 64.1 µM) | 87.8% | 89.8% | 67.5% | 18.12 µg/mL (≈ 57.8 µM) | 29.1% | 43% | 75.5% | 25.4% | 82.3% | Active
Cc1cc(O)c(C(C)C)cc1/N=C/c1cc(Br)cc(Br)c1O | 68.3% | 44.2% | 19.19 µg/mL (≈ 44.9 µM) | 88.7% | 85.3% | 75.9% | 12.76 µg/mL (≈ 29.9 µM) | 26.8% | 45.1% | 85.9% | 24.3% | 78.1% | Active
COc1ccc(/C=N/c2cc(C(C)C)c(O)cc2C)cc1 | 74.1% | 43.3% | 15.79 µg/mL (≈ 55.7 µM) | 88.5% | 90.2% | 77.5% | 12.54 µg/mL (≈ 44.3 µM) | 27.3% | 44.6% | 85% | 21.8% | 87.7% | Active
COc1ccc(/C=N/c2cc(C(C)C)c(O)cc2C)cc1OC | 72% | 43.3% | 19.12 µg/mL (≈ 61 µM) | 89.4% | 88.9% | 73.4% | 18.66 µg/mL (≈ 59.5 µM) | 19.7% | 41.9% | 84.1% | 20.6% | 85.2% | Active
Cc1cc(O)c(C(C)C)cc1/N=C/c1ccccc1O | 70.6% | 49.3% | 14.77 µg/mL (≈ 54.8 µM) | 88.3% | 91% | 70.7% | 11.79 µg/mL (≈ 43.8 µM) | 29.2% | 47.1% | 82% | 23.9% | 88.1% | Active
COc1cc(/C=N/c2cc(C)c(O)cc2C(C)C)cc(OC)c1OC | 64.2% | 45.7% | 25.2 µg/mL (≈ 73.4 µM) | 87.4% | 88% | 66.1% | 19.05 µg/mL (≈ 55.5 µM) | 26.4% | 41.8% | 76.5% | 19.7% | 75.7% | Active
COc1ccc(/C=N/c2cc(C(C)(C)C)c(O)cc2C)cc1 | 82.6% | 50% | 17.55 µg/mL (≈ 59 µM) | 90.6% | 89.8% | 65% | 13.92 µg/mL (≈ 46.8 µM) | 29.2% | 36.3% | 83.4% | 19.7% | 87.3% | Active
Cc1cc(O)c(C(C)C)cc1/N=C/c1ccc(O)cc1 | 70.2% | 51.8% | 13.32 µg/mL (≈ 49.5 µM) | 92.9% | 93% | 77.1% | 9.02 µg/mL (≈ 33.5 µM) | 24.4% | 50% | 89.8% | 26% | 84.5% | Active
COc1cc(/C=N/c2cc(C)c(O)cc2C(C)C)cc(OC)c1 | 61.7% | 40.7% | 25.79 µg/mL (≈ 82.3 µM) | 85.8% | 88.4% | 65.7% | 22.02 µg/mL (≈ 70.3 µM) | 27.5% | 39.3% | 74.2% | 20.4% | 79.1% | Active
